Test results reported in ChEMBL document CHEMBL1124386, “Selective thyromimetics. Cardiac-sparing thyroid hormone analogues containing 3'-arylmethyl substituents” (J Med Chem, 1989).
≈ marks a conversion by molar mass, not a printed value. Values belong to the compound of their own block, whether it stands above or below them. Calls of active or inactive are those of the source. No cut-off for these calls is given here.

Experiments:
[1] = system: Rattus norvegicus; assay: Percent increase in oxygen consumption after seven daily doses of test compound given perorally, with concentration of compound at 5.3 mg/kg; assay type: functional; settings: route oral
Procedure, shortened: (§1)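 Euthyroid rats given seven daily doses, intramuscular or oral, by line; whole-body oxygen consumption measured as percent increase in metabolic rate.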

[2] = system: Rattus norvegicus; assay: Potency for induction of GPDH (mitochondrial cytochrome C 3-phosphoglycerate oxidoreductase) was measured 48 hr after single im injection relative to T3 in heart; LM=low maximal response after 2 daily doses of 50 mg/kg; assay type: functional, organism-based; set-up: dose 50 mg/kg; settings: filed as partial agonist
[3] = Binding affinity to the thyroid hormone receptor was determined in vitro in isolated nuclei of rat liver relative to 3,5,3' triiodothyronine; assay type: tissue-based
[4] = system: Thyroid hormone receptor (Rattus norvegicus); assay: Binding affinity to thyroid hormone receptor, relative to 3,5,3' triiodothyronine receptor, in isolated nuclei of heart
[5] = system: Rattus norvegicus; assay: Potency for induction of GPDH (mitochondrial cytochrome C3-phosphoglycerate oxidoreductase) was measured 48 hours after single intramuscular injection relative to […] in liver; assay type: functional
[6] = Aqueous solubility at 37 degree Celsius at pH 7.38; assay type: physicochemical
Procedure, shortened: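 Solubility in aqueous medium at 37 °C, pH 7.38; given in units of ×10^5 mol/L.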

[7] = system: Rattus norvegicus; assay: Percent increase in oxygen consumption after seven daily doses of test compound given intramuscularly, ata conc of 3.3 mg/kg; assay type: functional; settings: route intramuscular; procedure, shortened: as §1
[8] = system: Rattus norvegicus; assay: Percent increase in oxygen consumption after seven daily doses of test compound given perorally, with concentration of compound at 5 mg/kg; assay type: functional; settings: route oral; procedure, shortened: as §1
[9] = system: Rattus norvegicus; assay: Potency for induction of GPDH (mitochondrial cytochrome C3-phosphoglycerate oxidoreductase) was measured 48 hours after single intramuscular injection relative to T3 in liver; assay type: functional
[10] = system: Rattus norvegicus; assay: In vivo binding affinity for 3,5,3' triiodothyronine receptor of liver nuclei 1 hour after intravenous administration; assay type: organism-based
[11] = system: Rattus norvegicus; assay: Potency for induction of GPDH (mitochondrial cytochrome C3-phosphoglycerate oxidoreductase) was measured 48 hr after single im injection relative to T3 in heart; I=inactive after 2 daily doses of 50 mg/kg; assay type: functional, organism-based; set-up: dose 50 mg/kg
[12] = partition coefficient at 25 degree Celsius in octanol/aqueous buffer at pH 6.02; assay type: physicochemical
[13] = system: Rattus norvegicus; assay: In vivo binding affinity for 3,5,3'' triiodothyronine receptor of heart nuclei 1 hr after intravenous administration; assay type: organism-based
[14] = target: T1, Thyroid hormone receptor beta (Rattus norvegicus) (UniProt P18113); assay: Binding affinity to the receptor was determined in isolated nuclei of liver in vitro relative to 3,5,3' triiodothyronine receptor
T1 sequence (whole entry): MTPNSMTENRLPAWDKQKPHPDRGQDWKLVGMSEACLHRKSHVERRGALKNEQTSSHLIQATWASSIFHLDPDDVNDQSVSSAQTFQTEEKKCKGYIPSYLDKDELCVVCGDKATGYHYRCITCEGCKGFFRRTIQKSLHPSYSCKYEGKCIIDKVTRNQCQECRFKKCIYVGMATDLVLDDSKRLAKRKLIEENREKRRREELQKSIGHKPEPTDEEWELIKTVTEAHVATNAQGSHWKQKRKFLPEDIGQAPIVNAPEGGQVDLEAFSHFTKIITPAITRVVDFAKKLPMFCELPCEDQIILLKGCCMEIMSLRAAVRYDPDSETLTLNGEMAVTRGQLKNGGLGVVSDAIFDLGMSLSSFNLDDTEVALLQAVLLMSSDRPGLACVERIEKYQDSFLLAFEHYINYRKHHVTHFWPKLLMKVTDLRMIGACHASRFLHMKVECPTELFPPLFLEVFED

[15] = system: Rattus norvegicus; assay: Potency for induction of GPDH (mitochondrial cytochrome C3-phosphoglycerate oxidoreductase) was measured relative to T3 in heart; I=inactive after 2 daily doses of 50 mg/kg; assay type: functional, organism-based; set-up: dose 50 mg/kg
[16] = system: Rattus norvegicus; assay: Percent increase in oxygen consumption after seven daily oral doses of 5 mg/kg in euthyroid rats
[17] = target: T1, Thyroid hormone receptor beta (Rattus norvegicus); assay: In vivo binding affinity to the receptor was determined in nuclei of heart 1 h after intravenous administration relative to 3,5,3' triiodothyronine receptor
[18] = system: Rattus norvegicus; assay: Potency for induction of GPDH (mitochondrial cytochrome C3-phosphoglycerate oxidoreductase) was measured 48 hours after single intramuscular injection relative to T3 in heart; assay type: functional
[19] = system: Rattus norvegicus; assay: Percent increase in oxygen consumption after seven daily doses of test compound given intramuscularly, with the concentration of compound at 0.1 mg/kg; assay type: functional; settings: route intramuscular; procedure, shortened: as §1
[20] = system: Rattus norvegicus; assay: Percent increase in oxygen consumption after seven daily doses of test compound given perorally, with concentration of compound at 0.1 mg/kg; assay type: functional; settings: route oral; procedure, shortened: as §1
[21] = system: Rattus norvegicus; assay: Percent increase in oxygen consumption after seven daily doses of test compound given intramuscularly, with concentration of compound at 20 mg/kg; assay type: functional; settings: route intramuscular; procedure, shortened: as §1
[22] = system: Rattus norvegicus; assay: Percent increase in oxygen consumption after seven daily doses of test compound given perorally, with concentration of compound; I=inactive after 2 daily doses of 5o mg/kg; assay type: functional, organism-based; procedure, shortened: as §1
[23] = system: Rattus norvegicus; assay: Percent increase in oxygen consumption after seven daily doses of test compound given intramuscularly, at a conc of 3.3 mg/kg; assay type: functional; settings: route intramuscular; procedure, shortened: as §1
[24] = system: Rattus norvegicus; assay: Percent increase in oxygen consumption after seven daily doses of test compound given perorally; I=inactive after 2 daily doses of 50 mg/kg; assay type: functional, organism-based; set-up: dose 50 mg/kg; procedure, shortened: as §1
[25] = system: Rattus norvegicus; assay: Percent increase in oxygen consumption after seven daily doses in mg/kg increase of test compound given perorally; I=inactive after 2 daily doses of 50 mg/kg; assay type: functional, organism-based; set-up: dose 50 mg/kg; procedure, shortened: as §1
[26] = Selectivity, ratio between relative ID50 in liver and heart
Procedure, shortened: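 Liver/heart selectivity in rats, calculated as (relative ID50)liver divided by (relative ID50)heart, from in vivo nuclear binding 1 h after intravenous dosing.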

[27] = target: T1, Thyroid hormone receptor beta (Rattus norvegicus); assay: Binding affinity to the receptor was determined in nuclei of liver In vivo 1 hour after intravenous administration relative to T3; assay type: organism-based
[28] = target: T1, Thyroid hormone receptor beta (Rattus norvegicus); assay: Binding affinity to the receptor was determined in nuclei of heart in vivo 1 hour after intravenous administration relative to 3,5,3' triiodothyronine receptor
[29] = Partition coefficient at 25 degree Celsius in octanol/aqueous buffer at pH 6.02; assay type: physicochemical
[30] = target: T1, Thyroid hormone receptor beta (Rattus norvegicus); assay: Binding affinity to the receptor was determined in isolated nuclei of heart(In vitro) relative to T3
[31] = system: Rattus norvegicus; assay: Percent increase in oxygen consumption in dose-mg/Kgfter seven daily doses of test compound given intramuscularly, at a conc of 3.3 mg/kg; assay type: functional; settings: route intramuscular; procedure, shortened: as §1
[32] = system: Rattus norvegicus; assay: Percent increase in oxygen consumption after seven daily doses of test compound given perorally, with concentration of compound at 0.04 mg/kg; assay type: functional; settings: route oral; procedure, shortened: as §1
[33] = target: T1, Thyroid hormone receptor beta (Rattus norvegicus); assay: Binding affinity to the receptor was determined in vitro in isolated nuclei of rat liver relative to T3; assay type: tissue-based
[34] = system: Rattus norvegicus; assay: Percent increase in oxygen consumption after seven daily doses of test compound given intramuscularly, with the concentration of compound at 10 mg/kg; assay type: functional; settings: route intramuscular; procedure, shortened: as §1
[35] = target: T1, Thyroid hormone receptor beta (Rattus norvegicus); assay: In vitro binding affinity to the receptor was determined in isolated nuclei of heart relative to T3; assay type: functional
[36] = system: Rattus norvegicus; assay: Percent increase in oxygen consumption after seven daily doses of test compound given perorally, with value in braces indicating the concentration of compound at 5 mg/kg; assay type: functional; settings: route oral; procedure, shortened: as §1

Relative IC50 [3]: 9.8 | Relative IC50 [4]: 10.2
Compound: N[C@@H](Cc1cc(Br)c(Sc2ccc(O)c(Cc3ccc(O)nc3)c2)c(Br)c1)C(=O)O
Increase [1]: 16% | Relative ED50 [2]: Partial agonist | Relative ED50 [5]: 14.5

solubility [6]: 33 µM (≈ 17.8 µg/mL) | Relative IC50 [3]: 2 | Relative IC50 [4]: 1.8 | logD [12]: 0.7
Compound: N[C@@H](Cc1cc(Br)c(Oc2ccc(O)c(Cc3ccc(O)nc3)c2)c(Br)c1)C(=O)O
Increase [7]: 32% | Increase [8]: 31% | Relative ED50 [9]: 6.9 | Relative ID50 [10]: 23 | Relative ED50 [11]: inactive | Relative ID50 [13]: 0.3

Relative IC50 [14]: 21.7 | Relative IC50 [3]: 21.7 | Relative ID50 [17]: 0.26
Compound: O=C(O)CCCc1cc(Br)c(Oc2ccc(O)c(Cc3ccc(O)nc3)c2)c(Br)c1
Relative ED50 [15]: inactive | Increase [16]: 19% | Relative ED50 [9]: 0.69

Relative IC50 [3]: 0.9
Compound: N[C@@H](Cc1cc(Br)c(Oc2ccc(O)c(Cc3ccc(O)nn3)c2)c(Br)c1)C(=O)O
Relative ED50 [18]: <0.1 | Increase [19]: 20% | Relative ED50 [9]: 18 | Increase [20]: 20%

Relative IC50 [3]: 3
Compound: O=C(O)Cc1cc(Br)c(Oc2ccc(O)c(Cc3ccc(O)nc3)c2)c(Br)c1
Relative ED50 [9]: 2 | Increase [21]: 21% | % increase O2 consumption [22]: inactive | Relative ED50 [11]: inactive

Relative IC50 [3]: 14.8 | Relative IC50 [4]: 19.4
Compound: N[C@@H](Cc1cc(I)c(Sc2ccc(O)c(Cc3ccc(O)nc3)c2)c(I)c1)C(=O)O
Increase [23]: 26% | Relative ED50 [9]: 16.6 | Relative ED50 [11]: inactive | % increase O2 consumption [24]: inactive

Ratio [26]: 50 | solubility [6]: 10 µM (≈ 6.32 µg/mL) | Relative ID50 [27]: 10 | Relative IC50 [3]: 2.3 | Relative ID50 [28]: 0.2 | logD [29]: 1.01 | Relative IC50 [30]: 2.7
Compound: N[C@@H](Cc1cc(I)c(Oc2ccc(O)c(Cc3ccc(O)nc3)c2)c(I)c1)C(=O)O
Increase [25]: inactive | Relative ED50 [9]: 1.7 | Relative ED50 [11]: inactive | Increase [31]: 19%

Relative IC50 [3]: 0.48 | Relative IC50 [4]: 0.8
Compound: N[C@@H](Cc1cc(Cl)c(Oc2ccc(O)c(Cc3ccc(O)nn3)c2)c(Cl)c1)C(=O)O
Relative ED50 [2]: Partial agonist | Relative ED50 [5]: 25 | Increase [32]: 15%

Relative IC50 [33]: 0.083 | Relative IC50 [35]: 0.14
Compound: Cc1cc(CC(N)C(=O)O)cc(C)c1Oc1ccc(O)c(Cc2ccc(O)nc2)c1 (centres undefined)
Increase [34]: 28% | Relative ED50 [9]: 1.1 | Increase [36]: 18% | Relative ED50 [11]: inactive
